Data taken from ChEMBL document CHEMBL1155082, “Chemo-enzymatic synthesis of a series of 2,4-syn-functionalized (S)-glutamate analogues: new insight into the structure-activity relation of ionotropic glutamate receptor subtypes 5, 6, and 7” (J Med Chem, 2008).

What was measured:
[1] = Displacement of [3H]KA from KA receptor in rat synaptosomes; format: subcellular, Brain
[2] = Displacement of [3H]AMPA from AMPA receptor in rat synaptosomes; format: subcellular, Brain
Glutamate NMDA receptor = experiment: Displacement of [3H]CGP 39653 from NMDA receptor in rat synaptosomes; format: subcellular, Brain
[3] = target: Glutamate receptor ionotropic, kainate 1 (Rattus norvegicus, UniProt P22756); experiment: Displacement of [3H]SYM2081 from rat recombinant iGluR5
Chain of Glutamate receptor ionotropic, kainate 1 (P22756 whole entry): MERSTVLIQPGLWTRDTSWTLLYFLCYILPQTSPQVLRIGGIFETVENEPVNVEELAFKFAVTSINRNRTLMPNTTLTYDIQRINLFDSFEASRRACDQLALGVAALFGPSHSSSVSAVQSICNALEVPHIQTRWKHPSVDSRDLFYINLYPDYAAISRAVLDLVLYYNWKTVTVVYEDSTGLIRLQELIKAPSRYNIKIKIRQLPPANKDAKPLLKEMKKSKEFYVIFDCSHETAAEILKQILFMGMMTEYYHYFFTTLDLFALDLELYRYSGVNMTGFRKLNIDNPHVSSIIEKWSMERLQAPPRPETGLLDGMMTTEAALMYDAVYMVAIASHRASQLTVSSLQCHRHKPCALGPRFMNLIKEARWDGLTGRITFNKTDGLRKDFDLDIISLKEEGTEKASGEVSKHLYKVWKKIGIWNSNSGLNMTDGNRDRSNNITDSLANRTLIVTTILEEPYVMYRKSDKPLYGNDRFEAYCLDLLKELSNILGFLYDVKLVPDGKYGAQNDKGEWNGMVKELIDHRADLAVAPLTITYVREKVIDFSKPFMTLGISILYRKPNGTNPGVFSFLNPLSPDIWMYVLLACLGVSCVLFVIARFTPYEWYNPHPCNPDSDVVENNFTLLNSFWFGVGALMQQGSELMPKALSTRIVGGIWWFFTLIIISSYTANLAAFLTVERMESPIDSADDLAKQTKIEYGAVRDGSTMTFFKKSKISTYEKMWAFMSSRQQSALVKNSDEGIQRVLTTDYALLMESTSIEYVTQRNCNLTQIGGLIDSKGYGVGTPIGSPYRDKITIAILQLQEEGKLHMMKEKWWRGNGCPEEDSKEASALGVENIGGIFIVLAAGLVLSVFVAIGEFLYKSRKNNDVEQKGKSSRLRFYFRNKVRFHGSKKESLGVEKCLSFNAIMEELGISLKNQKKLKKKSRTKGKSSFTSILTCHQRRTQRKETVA

[4] = target: Glutamate receptor ionotropic, kainate 2 (Rattus norvegicus, UniProt P42260); experiment: Displacement of [3H]SYM2081 from rat recombinant iGluR6
Chain of Glutamate receptor ionotropic, kainate 2 (P42260 whole entry): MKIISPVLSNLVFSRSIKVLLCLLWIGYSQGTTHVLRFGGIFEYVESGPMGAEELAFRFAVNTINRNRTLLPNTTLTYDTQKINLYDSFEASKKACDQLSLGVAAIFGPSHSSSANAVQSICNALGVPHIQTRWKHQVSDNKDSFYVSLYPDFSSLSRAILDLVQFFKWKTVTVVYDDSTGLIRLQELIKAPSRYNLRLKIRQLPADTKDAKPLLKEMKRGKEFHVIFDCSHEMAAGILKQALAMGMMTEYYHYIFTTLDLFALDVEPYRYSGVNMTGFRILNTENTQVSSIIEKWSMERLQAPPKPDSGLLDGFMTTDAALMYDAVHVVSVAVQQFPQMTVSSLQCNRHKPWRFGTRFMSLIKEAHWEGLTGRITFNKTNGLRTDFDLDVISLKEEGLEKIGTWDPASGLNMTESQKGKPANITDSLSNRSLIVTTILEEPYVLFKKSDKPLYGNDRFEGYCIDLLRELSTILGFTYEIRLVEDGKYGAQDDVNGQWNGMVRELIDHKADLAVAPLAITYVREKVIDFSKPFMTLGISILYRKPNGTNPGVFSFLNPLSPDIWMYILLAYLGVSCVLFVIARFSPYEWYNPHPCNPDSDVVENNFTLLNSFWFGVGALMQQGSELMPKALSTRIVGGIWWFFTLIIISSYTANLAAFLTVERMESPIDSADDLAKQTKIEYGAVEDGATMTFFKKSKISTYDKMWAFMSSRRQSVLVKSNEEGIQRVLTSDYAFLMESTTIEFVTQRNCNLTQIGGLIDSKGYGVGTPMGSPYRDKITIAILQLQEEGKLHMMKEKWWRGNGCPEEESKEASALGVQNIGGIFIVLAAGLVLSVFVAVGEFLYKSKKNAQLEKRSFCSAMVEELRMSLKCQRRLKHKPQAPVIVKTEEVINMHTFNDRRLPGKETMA

[5] = target: Metabotropic glutamate receptor 1 (Rattus norvegicus, UniProt P23385); experiment: Activity at rat mGluR1 expressed in HEK293 cells assessed as calcium mobilization by FLIPR; format: functional, cell-based
Chain of Metabotropic glutamate receptor 1 (P23385 whole entry): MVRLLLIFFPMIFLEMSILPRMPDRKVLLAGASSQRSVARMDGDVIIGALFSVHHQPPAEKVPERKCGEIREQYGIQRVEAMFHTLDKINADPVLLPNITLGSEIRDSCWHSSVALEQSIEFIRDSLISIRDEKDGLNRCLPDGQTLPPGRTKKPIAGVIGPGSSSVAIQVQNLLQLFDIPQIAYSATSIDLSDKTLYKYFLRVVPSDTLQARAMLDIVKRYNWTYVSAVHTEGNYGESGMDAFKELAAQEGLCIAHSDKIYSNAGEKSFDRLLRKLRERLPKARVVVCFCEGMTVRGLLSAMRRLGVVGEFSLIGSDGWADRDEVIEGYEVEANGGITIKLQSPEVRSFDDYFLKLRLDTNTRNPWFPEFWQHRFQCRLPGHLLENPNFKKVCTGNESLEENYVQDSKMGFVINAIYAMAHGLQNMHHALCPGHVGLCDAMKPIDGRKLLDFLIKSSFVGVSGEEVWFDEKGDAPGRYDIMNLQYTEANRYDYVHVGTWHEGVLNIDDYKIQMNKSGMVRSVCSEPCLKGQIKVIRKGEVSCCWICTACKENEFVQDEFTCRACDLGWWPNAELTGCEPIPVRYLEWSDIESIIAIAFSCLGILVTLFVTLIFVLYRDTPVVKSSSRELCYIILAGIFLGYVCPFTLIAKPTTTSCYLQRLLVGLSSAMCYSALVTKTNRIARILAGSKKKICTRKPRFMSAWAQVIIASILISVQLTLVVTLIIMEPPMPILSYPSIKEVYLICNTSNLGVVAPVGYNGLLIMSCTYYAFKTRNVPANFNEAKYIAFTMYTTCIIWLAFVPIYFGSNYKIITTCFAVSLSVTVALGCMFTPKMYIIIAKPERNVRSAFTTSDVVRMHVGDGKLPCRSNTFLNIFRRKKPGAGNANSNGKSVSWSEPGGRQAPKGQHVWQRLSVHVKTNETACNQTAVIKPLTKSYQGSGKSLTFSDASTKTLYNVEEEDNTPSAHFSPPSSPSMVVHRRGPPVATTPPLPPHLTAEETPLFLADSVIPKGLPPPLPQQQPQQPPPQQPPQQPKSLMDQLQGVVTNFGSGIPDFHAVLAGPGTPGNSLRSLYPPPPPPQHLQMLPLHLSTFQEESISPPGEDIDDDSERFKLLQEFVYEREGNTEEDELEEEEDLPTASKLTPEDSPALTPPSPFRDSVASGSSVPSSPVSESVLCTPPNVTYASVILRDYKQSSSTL
Procedure, shortened: (§1)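 Rat receptor cDNA transiently transfected into HEK293 (Lipofectamine Plus), seeded 24 h later, assayed next day. Cells loaded with 3 µM Fluo-4/0.01% pluronic in HEPES-buffered HBSS pH 7.4 with BSA and 2.5 mM probenecid, 1 h, 37 °C. Glutamate at EC80 or EC10 added with compound. FLIPR read over 3 min at room temperature. Maximum fluorescence change fitted by Hill equation.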

[6] = target: Metabotropic glutamate receptor 5 (Rattus norvegicus, UniProt P31424); experiment: Activity at rat mGluR5 expressed in HEK293 cells assessed as calcium mobilization by FLIPR; format: functional, cell-based; procedure, shortened: as §1
[7] = target: T1, Metabotropic glutamate receptor 2 (Rattus norvegicus, UniProt P31421); experiment: Activity at rat mGluR2 expressed in CHO cells assessed as calcium mobilization by FLIPR; format: functional, cell-based
T1 sequence (P31421 whole entry): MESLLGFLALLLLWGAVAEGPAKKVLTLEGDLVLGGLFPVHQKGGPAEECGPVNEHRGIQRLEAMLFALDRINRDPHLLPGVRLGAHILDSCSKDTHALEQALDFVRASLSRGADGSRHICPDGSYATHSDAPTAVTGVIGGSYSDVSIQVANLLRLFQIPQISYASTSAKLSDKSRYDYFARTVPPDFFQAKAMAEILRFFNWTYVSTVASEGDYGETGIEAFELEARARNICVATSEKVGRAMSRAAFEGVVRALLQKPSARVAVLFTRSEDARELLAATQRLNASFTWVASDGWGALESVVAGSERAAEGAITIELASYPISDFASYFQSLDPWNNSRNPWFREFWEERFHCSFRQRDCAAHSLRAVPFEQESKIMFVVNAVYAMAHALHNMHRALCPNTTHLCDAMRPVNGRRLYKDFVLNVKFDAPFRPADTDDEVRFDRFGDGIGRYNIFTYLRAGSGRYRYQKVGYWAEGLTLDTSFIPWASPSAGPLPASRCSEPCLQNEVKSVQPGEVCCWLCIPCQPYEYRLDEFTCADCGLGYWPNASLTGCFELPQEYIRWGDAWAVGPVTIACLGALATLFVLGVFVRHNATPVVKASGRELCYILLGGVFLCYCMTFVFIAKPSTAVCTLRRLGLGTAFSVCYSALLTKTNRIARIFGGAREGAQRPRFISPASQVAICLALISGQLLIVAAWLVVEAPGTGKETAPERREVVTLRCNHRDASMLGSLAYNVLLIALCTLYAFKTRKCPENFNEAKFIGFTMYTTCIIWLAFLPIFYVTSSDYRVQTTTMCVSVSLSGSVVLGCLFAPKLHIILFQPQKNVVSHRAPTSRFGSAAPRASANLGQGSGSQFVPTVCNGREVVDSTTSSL
Procedure, shortened: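 Rat mGluR2 cDNA co-transfected 8:2 with C. elegans GR Qi3 chimera cDNA into CHO cells (Lipofectamine Plus, 10 µg DNA/~7×10^6 cells). Fluo-4 loading for 1 h at 37 °C. Stimulation with EC80 or EC10 glutamate plus compound. FLIPR maximum fluorescence change over 3 min at room temperature, baseline-subtracted, fitted by Hill equation.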

[8] = target: Metabotropic glutamate receptor 4 (Homo sapiens, UniProt Q14833); experiment: Activity at mGluR4 assessed as calcium mobilization by FLIPR; format: functional
[9] = target: T1, Metabotropic glutamate receptor 2; experiment: Displacement of [3H][…] from rat mGluR2 expressed in CHO cells by SPA; format: cell-based
Procedure, shortened: (§2)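 Membranes from transiently transfected CHO cells harvested 48 h post-transfection, protein by Bradford, stored at -80 °C. SPA binding at 10 µg protein/well in 50 mM Tris-HCl pH 7.0 with 2 mM MgCl2, 2 nM [3H]LY341495 and WGA-SPA beads. Incubated 45 min on ice, then overnight at 4 °C. Nonspecific binding with 10 µM LY341495. Ki by Cheng-Prusoff.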

[10] = target: Metabotropic glutamate receptor 3 (Rattus norvegicus, UniProt P31422); experiment: Displacement of [3H][…] from rat mGluR3 expressed in CHO cells by SPA; format: cell-based; procedure, shortened: as §2
Chain of Metabotropic glutamate receptor 3 (P31422 whole entry): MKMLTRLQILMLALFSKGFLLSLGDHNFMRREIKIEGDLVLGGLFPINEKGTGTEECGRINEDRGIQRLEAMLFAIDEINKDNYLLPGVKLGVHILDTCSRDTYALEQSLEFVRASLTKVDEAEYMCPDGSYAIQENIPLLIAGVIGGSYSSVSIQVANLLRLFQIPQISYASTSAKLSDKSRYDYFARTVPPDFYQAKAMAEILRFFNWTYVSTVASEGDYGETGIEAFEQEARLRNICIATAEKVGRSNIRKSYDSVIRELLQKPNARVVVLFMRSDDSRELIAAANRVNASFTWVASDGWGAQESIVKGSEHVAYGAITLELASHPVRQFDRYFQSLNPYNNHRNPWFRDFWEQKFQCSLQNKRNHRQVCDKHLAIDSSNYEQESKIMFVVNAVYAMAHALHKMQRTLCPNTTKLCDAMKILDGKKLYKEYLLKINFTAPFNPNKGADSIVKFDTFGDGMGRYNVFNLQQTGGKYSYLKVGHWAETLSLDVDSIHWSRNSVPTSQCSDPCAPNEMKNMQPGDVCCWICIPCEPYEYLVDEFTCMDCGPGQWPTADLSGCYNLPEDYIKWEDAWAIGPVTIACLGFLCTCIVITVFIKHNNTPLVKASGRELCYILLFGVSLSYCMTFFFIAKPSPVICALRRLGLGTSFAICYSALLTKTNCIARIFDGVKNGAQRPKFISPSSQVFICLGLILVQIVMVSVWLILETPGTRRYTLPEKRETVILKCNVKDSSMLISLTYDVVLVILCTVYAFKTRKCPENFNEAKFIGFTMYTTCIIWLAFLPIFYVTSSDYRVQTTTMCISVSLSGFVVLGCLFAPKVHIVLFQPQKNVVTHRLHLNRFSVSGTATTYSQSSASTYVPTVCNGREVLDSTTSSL

Escherichia coli [11] = experiment: Activity at Escherichia coli JM103 aspartate aminotransferase
Procedure, shortened: (§3)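 E. coli AAT purified from overexpressing JM103 carrying pUC119-aspC. Run at 25 °C in 0.1 M potassium phosphate pH 7.6 with 40 mM Asp, 0.2 mM NADH, 0.1-10 mM ketoacid substrate, 0.05 UI AAT and 2 UI malic dehydrogenase coupling. Rates taken from linear OD decay at 340 nm. Kinetic parameters and standard errors from Hanes-Woolf plot by least squares.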

Escherichia coli [12] = experiment: Activity at Escherichia coli JM103 aspartate aminotransferase relative to alpha-ketoglutarate; procedure, shortened: as §3
[13] = target: T2, Glutamate receptor ionotropic, kainate 4 (Rattus norvegicus, UniProt Q01812); experiment: Binding affinity to rat cloned KA1 receptor
T2 sequence (Q01812 whole entry): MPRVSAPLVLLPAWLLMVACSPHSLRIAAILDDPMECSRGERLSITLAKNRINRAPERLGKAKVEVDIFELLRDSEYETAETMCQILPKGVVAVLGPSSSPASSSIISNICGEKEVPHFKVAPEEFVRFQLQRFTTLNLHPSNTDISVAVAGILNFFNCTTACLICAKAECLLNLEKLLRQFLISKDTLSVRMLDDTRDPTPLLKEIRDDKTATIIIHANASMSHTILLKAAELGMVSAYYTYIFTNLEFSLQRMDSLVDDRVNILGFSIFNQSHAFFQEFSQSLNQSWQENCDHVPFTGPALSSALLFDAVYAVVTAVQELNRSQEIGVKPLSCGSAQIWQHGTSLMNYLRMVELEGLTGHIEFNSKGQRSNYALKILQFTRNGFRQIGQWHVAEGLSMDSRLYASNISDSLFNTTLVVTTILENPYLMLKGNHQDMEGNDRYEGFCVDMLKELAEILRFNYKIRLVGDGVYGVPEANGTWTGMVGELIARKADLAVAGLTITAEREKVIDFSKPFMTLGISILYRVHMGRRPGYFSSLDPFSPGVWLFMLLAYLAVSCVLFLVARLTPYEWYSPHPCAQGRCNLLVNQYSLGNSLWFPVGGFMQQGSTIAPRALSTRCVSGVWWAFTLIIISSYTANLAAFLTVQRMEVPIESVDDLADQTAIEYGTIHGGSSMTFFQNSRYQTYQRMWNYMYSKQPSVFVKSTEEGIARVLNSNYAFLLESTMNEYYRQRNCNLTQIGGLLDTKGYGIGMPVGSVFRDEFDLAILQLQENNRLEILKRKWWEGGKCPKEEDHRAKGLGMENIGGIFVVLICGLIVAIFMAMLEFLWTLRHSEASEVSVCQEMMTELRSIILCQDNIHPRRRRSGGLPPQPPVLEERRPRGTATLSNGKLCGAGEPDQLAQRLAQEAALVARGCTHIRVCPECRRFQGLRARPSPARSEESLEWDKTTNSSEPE

IC50 [1] [µM]	pIC50 [1]	IC50 [2] [µM]	Ki (Glutamate NMDA receptor) [µM]	Ki ([3]; read-out: Ki) [µM]	Ki ([4]; read-out: Ki) [µM]	Compound	also measured
41	4.39	74	> 100	0.641	10.6	CCNC(=O)CC[C@H](C[C@H](N)C(=O)O)C(=O)O	pIC50 [2]: 4.13; Ki ([4]; read-out: pKi (converted)): 10.2 µM; EC50 [5]: > 100 µM; EC50 [6]: > 100 µM; EC50 [7]: > 100 µM; EC50 [8]: > 100 µM; Ki [9]: > 1000 µM; Ki [10]: > 1000 µM
–	–	–	–	–	–	O=C(O)C(=O)CC(CO)C(=O)O (racemic)	Km (Escherichia coli [11]): 4700 µM; kcat (Escherichia coli [12]): 1.6%
–	–	–	–	–	–	O=C(O)C(=O)CC(COCc1ccccc1)C(=O)O (racemic)	Km (Escherichia coli [11]): 90 µM; kcat (Escherichia coli [12]): 11%
–	–	–	–	–	–	COC(=O)CCC(CC(=O)C(=O)O)C(=O)O (racemic)	Km (Escherichia coli [11]): 610 µM; kcat (Escherichia coli [12]): 33.6%
–	–	–	–	–	–	O=C(O)CC(CC(=O)C(=O)O)C(=O)O (racemic)	Km (Escherichia coli [11]): 30100 µM; kcat (Escherichia coli [12]): 1.1%
7.9	5.1	31	> 100	0.0428	6.67	COC(=O)CC[C@H](C[C@H](N)C(=O)O)C(=O)O	pIC50 [2]: 4.51; Ki ([3]; read-out: pKi (converted)): 0.0417 µM; Ki ([4]; read-out: pKi (converted)): 6.17 µM; EC50 [5]: > 100 µM; EC50 [6]: > 100 µM; EC50 [7]: > 100 µM; EC50 [8]: > 100 µM; Ki [9]: > 1000 µM; Ki [10]: > 1000 µM
12	4.93	> 100	26	–	–	N[C@@H](C[C@@H](COCc1ccccc1)C(=O)O)C(=O)O	–
39	4.41	> 100	> 100	–	–	N[C@@H](C[C@@H](CC(=O)O)C(=O)O)C(=O)O	–
16	4.8	25	> 100	0.00745	9.66	NC(=O)CC[C@H](C[C@H](N)C(=O)O)C(=O)O	pIC50 [2]: 4.6; EC50 [5]: > 100 µM; EC50 [6]: > 100 µM; EC50 [7]: > 100 µM; EC50 [8]: > 100 µM; Ki [9]: > 1000 µM; Ki [10]: > 1000 µM
–	–	–	–	–	–	COC(=O)CC(CC(=O)C(=O)O)C(=O)O (racemic)	Km (Escherichia coli [11]): 1800 µM; kcat (Escherichia coli [12]): 41%
> 100	–	> 100	52	–	–	N[C@@H](C[C@@H](CCC(=O)O)C(=O)O)C(=O)O	–
29	4.54	32	> 100	0.00381	0.123	CNC(=O)CC[C@H](C[C@H](N)C(=O)O)C(=O)O	pIC50 [2]: 4.51; Ki ([4]; read-out: pKi (converted)): 0.12 µM; EC50 [5]: > 100 µM; EC50 [6]: > 100 µM; EC50 [7]: > 100 µM; EC50 [8]: > 100 µM; Ki [9]: > 1000 µM; Ki [10]: > 1000 µM
> 100	–	> 100	72	0.138	> 100	N[C@@H](C[C@@H](CCC(=O)NCc1ccccc1)C(=O)O)C(=O)O	–
–	–	–	–	–	–	C=C(C)[C@H]1CN[C@H](C(=O)O)[C@H]1CC(=O)O [KAINIC ACID]	Ki [13]: 0.0047 µM
0.24	6.62	44	15	–	–	N[C@@H](C[C@@H](CO)C(=O)O)C(=O)O	pIC50 [2]: 4.35

Compound	IC50 [1] [µM]	pIC50 [1]	IC50 [2] [µM]	Ki (Glutamate NMDA receptor) [µM]	Ki ([3]; read-out: Ki) [µM]	Ki ([4]; read-out: Ki) [µM]	also measured
C/C(=C\C=C\[C@@H](C)C(=O)O)[C@H]1CN[C@H](C(=O)O)[C@H]1CC(=O)O [DOMORIC ACID]	–	–	–	–	0.00111	0.00604	Ki ([3]; read-out: pKi (converted)): 0.00107 µM; Ki ([4]; read-out: pKi (converted)): 0.00575 µM; Ki [13]: 0.04 µM
C[C@H](C[C@H](N)C(=O)O)C(=O)O [2S,4R-4-METHYLGLUTAMATE]	–	–	–	–	–	0.017	–
N[C@@H](Cn1oc(=O)[nH]c1=O)C(=O)O [QUISQUALATE]	–	–	–	–	0.171	–	–
